From ChEMBL document CHEMBL3102840, “Synthesis and anti-proliferative activity of aromatic substituted 5-((1-benzyl-1H-indol-3-yl)methylene)-1,3-dimethylpyrimidine-2,4,6(1H,3H,5H)-trione analogs against human tumor cell lines” (2014)

Experiments:
Assay type in all cases: functional
MDA-MB-468 [1] = assay: Cytotoxicity against human MDA-MB-468 cells after 48 hrs by SRB assay; details: MDA-MB-468, 48 h
How it was run: (§1)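 Five-dose run from the sixty-line panel, at 10−4, 10−5, 10−6, 10−7 and 10−8 M. SRB-stain OD is read just before compound addition, after 48 hrs of exposure, and in vehicle controls, giving percentage growth; negative growth indicates cytotoxicity. GI50 is the concentration giving 50% reduction in net protein increase versus control cells. LC50 is the concentration lethal to 50% of cells.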

BT-549 = assay: Cytotoxicity against human BT549 cells after 48 hrs by SRB assay; details: BT-549, 48 h; for CC50: read-out: LC50 (the source's name); how it was run: as §1
T47D = assay: Cytotoxicity against human T47D cells after 48 hrs by SRB assay; how it was run: as §1
MDA-MB-231 = assay: Cytotoxicity against human MDA-MB-231 cells after 48 hrs by SRB assay; details: MDA-MB-231, 48 h; for CC50: read-out: LC50 (the source's name); how it was run: as §1
MCF7 = assay: Cytotoxicity against human MCF7 cells after 48 hrs by SRB assay; details: MCF7, 48 h; how it was run: as §1
SN12C = assay: Cytotoxicity against human SN12C cells after 48 hrs by SRB assay; details: for CC50: read-out: LC50 (the source's name); how it was run: as §1
TK-10 [2] = assay: Cytotoxicity against human TK10 cells after 48 hrs by SRB assay; details: TK-10, 48 h; for CC50: read-out: LC50 (the source's name); how it was run: as §1
A498 [3] = assay: Cytotoxicity against human A498 cells after 48 hrs by SRB assay; details: A498, 48 h; how it was run: as §1
RXF 393 = assay: Cytotoxicity against human RXF393 cells after 48 hrs by SRB assay; details: RXF 393, 48 h; how it was run: as §1
SK-OV-3 = assay: Cytotoxicity against human SKOV3 cells after 48 hrs by SRB assay; details: SK-OV-3, 48 h; how it was run: as §1
786-0 = assay: Cytotoxicity against human 786-0 cells after 48 hrs by SRB assay; details: 786-0, 48 h; how it was run: as §1
[4] = Cytotoxicity against human NCI-ADR-RES cells after 48 hrs by SRB assay; details: for CC50: read-out: LC50 (the source's name); how it was run: as §1
OVCAR-8 = assay: Cytotoxicity against human OVCAR8 cells after 48 hrs by SRB assay; details: OVCAR-8, 48 h; for CC50: read-out: LC50 (the source's name); how it was run: as §1
[5] = Cytotoxicity against human OVCAR5 cells after 48 hrs by SRB assay; details: OVCAR-5, 48 h; for CC50: read-out: LC50 (the source's name); how it was run: as §1
IGROV-1 = assay: Cytotoxicity against human IGROV1 cells after 48 hrs by SRB assay; details: IGROV-1, 48 h; for CC50: read-out: LC50 (the source's name); how it was run: as §1
UACC-62 = assay: Cytotoxicity against human UACC62 cells after 48 hrs by SRB assay; details: UACC-62, 48 h; how it was run: as §1
[6] = Cytotoxicity against human UACC257 cells after 48 hrs by SRB assay; details: UACC-257, 48 h; for CC50: read-out: LC50 (the source's name); how it was run: as §1
SK-MEL-2 = assay: Cytotoxicity against human SK-MEL-2 cells after 48 hrs by SRB assay; details: SK-MEL-2, 48 h; how it was run: as §1
SK-MEL-5 = assay: Cytotoxicity against human SK-MEL-5 cells after 48 hrs by SRB assay; details: SK-MEL-5, 48 h; how it was run: as §1
MDA-MB-435 = assay: Cytotoxicity against human MDA-MB-435 cells after 48 hrs by SRB assay; details: MDA-MB-435, 48 h; how it was run: as §1
LOX IMVI = assay: Cytotoxicity against human LOXIMVI cells after 48 hrs by SRB assay; details: for CC50: read-out: LC50 (the source's name); how it was run: as §1
SNB-19 = assay: Cytotoxicity against human SNB19 cells after 48 hrs by SRB assay; details: SNB-19, 48 h; how it was run: as §1
SF-295 = assay: Cytotoxicity against human SF295 cells after 48 hrs by SRB assay; details: SF-295, 48 h; how it was run: as §1
SW-620 = assay: Cytotoxicity against human SW620 cells after 48 hrs by SRB assay; details: SW-620, 48 h; for CC50: read-out: LC50 (the source's name); how it was run: as §1
HCT-116 = assay: Cytotoxicity against human HCT116 cells after 48 hrs by SRB assay; details: HCT-116, 48 h; how it was run: as §1
COLO 205 = assay: Cytotoxicity against human COLO205 cells after 48 hrs by SRB assay; details: COLO 205, 48 h; for CC50: read-out: LC50 (the source's name); how it was run: as §1
NCI-H460 = assay: Cytotoxicity against human NCI-H460 cells after 48 hrs by SRB assay; details: NCI-H460, 48 h; for CC50: read-out: LC50 (the source's name); how it was run: as §1
NCI-H23 = assay: Cytotoxicity against human NCI-H23 cells after 48 hrs by SRB assay; details: NCI-H23, 48 h; how it was run: as §1
NCI-H226 [7] = assay: Cytotoxicity against human NCI-H226 cells after 48 hrs by SRB assay; details: NCI-H226, 48 h; for CC50: read-out: LC50 (the source's name); how it was run: as §1
HOP-62 = assay: Cytotoxicity against human HOP62 cells after 48 hrs by SRB assay; details: HOP-62, 48 h; for CC50: read-out: LC50 (the source's name); how it was run: as §1
K562 = assay: Cytotoxicity against human K562 cells after 48 hrs by SRB assay; details: K562, 48 h, read-out: LC50 (the source's name); how it was run: as §1
SR = assay: Cytotoxicity against human SR cells after 48 hrs by SRB assay; how it was run: as §1
MDA-MB-468 [8] = assay: Cytotoxicity against human MDA-MB-468 cells assessed as growth inhibition at 10 uM after 48 hrs by SRB assay; details: MDA-MB-468, 48 h, read-out: GI
How it was run: (§2)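 Single-dose screen at 10µM across the sixty-cell-line panel. Percentage growth is derived from SRB-stain OD taken just before compound exposure, after 48 hrs exposure, and in vehicle-treated controls. Negative values indicate cytotoxicity.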

TK-10 [9] = assay: Cytotoxicity against human TK10 cells assessed as growth inhibition at 10 uM after 48 hrs by SRB assay; details: TK-10, 48 h, read-out: GI; how it was run: as §2
A498 [10] = assay: Cytotoxicity against human A498 cells assessed as growth inhibition at 10 uM after 48 hrs by SRB assay; details: A498, 48 h, read-out: GI; how it was run: as §2
[11] = Cytotoxicity against human OVCAR5 cells assessed as growth inhibition at 10 uM after 48 hrs by SRB assay; details: OVCAR-5, 48 h, read-out: GI; how it was run: as §2
NCI-H226 [12] = assay: Cytotoxicity against human NCI-H226 cells assessed as growth inhibition at 10 uM after 48 hrs by SRB assay; details: NCI-H226, 48 h, read-out: GI; how it was run: as §2

## CN1C(=O)C(=Cc2cn(Cc3ccc(Cl)cc3)c3ccccc23)C(=O)N(C)C1=O
MDA-MB-468 [1]
  GI50: 0.06 µM
  LC50: 0.7 µM
BT-549
  GI50: 12.5 µM
  CC50: > 100 µM
T47D
  GI50: 3.53 µM
  LC50: > 100 µM
MDA-MB-231
  GI50: 12.2 µM
  CC50: > 100 µM
MCF7
  GI50: > 100 µM
  LC50: > 100 µM
SN12C
  GI50: 92.1 µM
  CC50: > 100 µM
TK-10 [2]
  GI50: 0.18 µM
  CC50: 50.4 µM
A498 [3]
  GI50: 0.04 µM
  LC50: 0.64 µM
RXF 393
  GI50: 12.5 µM
  LC50 (lethal concentration, 50%): > 100 µM
SK-OV-3
  GI50: 6.08 µM
  LC50: > 100 µM
786-0
  GI50: 6.9 µM
  LC50: > 100 µM
[4]
  GI50: 16.3 µM
  CC50: > 100 µM
OVCAR-8
  GI50: 21.3 µM
  CC50: > 100 µM
[5]
  GI50: 0.16 µM
  CC50: > 100 µM
IGROV-1
  GI50: 2.88 µM
  CC50: > 100 µM
UACC-62
  GI50: 2.06 µM
  LC50: > 100 µM
[6]
  GI50: 2.01 µM
  CC50: > 100 µM
SK-MEL-2
  GI50: 2.84 µM
SK-MEL-5
  GI50: > 100 µM
  LC50: > 100 µM
MDA-MB-435
  GI50: > 100 µM
  LC50: > 100 µM
LOX IMVI
  GI50: 17.3 µM
  CC50: > 100 µM
SNB-19
  GI50: 18.3 µM
  LC50: > 100 µM
SF-295
  GI50: 1.21 µM
  LC50: > 100 µM
SW-620
  GI50: > 100 µM
  CC50: > 100 µM
HCT-116
  GI50: 4.47 µM
  LC50: > 100 µM
COLO 205
  GI50: 2.78 µM
  CC50: 29.5 µM
NCI-H460
  GI50: 0.4 µM
  CC50: > 100 µM
NCI-H23
  GI50: 10.2 µM
  LC50: > 100 µM
NCI-H226 [7]
  GI50: 1.26 µM
  CC50: > 100 µM
HOP-62
  GI50: 10.7 µM
  CC50: > 100 µM
K562
  CC50: > 100 µM
SR
  GI50: 70.3 µM
  LC50 (lethal concentration, 50%): > 100 µM
MDA-MB-468 [8]
  inhibition of growth at 10 µM: -71%
TK-10 [9]
  inhibition of growth at 10 µM: -26%
A498 [10]
  inhibition of growth at 10 µM: -94%
[11]
  inhibition of growth at 10 µM: -23%
NCI-H226 [12]
  inhibition of growth at 10 µM: -82%

## CN1C(=O)C(=Cc2cn(Cc3ccc(F)cc3)c3ccccc23)C(=O)N(C)C1=O
MDA-MB-468 [1]
  GI50: 0.03 µM
  LC50: 0.5 µM
BT-549
  GI50: 24.1 µM
  CC50: > 100 µM
T47D
  GI50: 5.38 µM
  LC50: > 100 µM
MDA-MB-231
  GI50: 23.6 µM
  CC50: > 100 µM
MCF7
  GI50: > 100 µM
  LC50: > 100 µM
SN12C
  GI50: > 100 µM
  CC50: > 100 µM
TK-10 [2]
  GI50: 0.59 µM
  CC50: > 100 µM
A498 [3]
  GI50: 0.07 µM
  LC50: 0.67 µM
RXF 393
  GI50: 14.9 µM
  LC50 (lethal concentration, 50%): > 100 µM
SK-OV-3
  GI50: 15.3 µM
  LC50: > 100 µM
786-0
  GI50: 22.7 µM
  LC50: > 100 µM
[4]
  GI50: > 100 µM
  CC50: > 100 µM
OVCAR-8
  GI50: > 100 µM
  CC50: > 100 µM
[5]
  GI50: 0.11 µM
  CC50: > 100 µM
IGROV-1
  GI50: 4.33 µM
  CC50: > 100 µM
UACC-62
  GI50: 2.89 µM
  LC50: > 100 µM
[6]
  GI50: 2.52 µM
  CC50: > 100 µM
SK-MEL-2
  GI50: 6.35 µM
SK-MEL-5
  GI50: > 100 µM
  LC50: > 100 µM
MDA-MB-435
  GI50: > 100 µM
  LC50: > 100 µM
LOX IMVI
  GI50: > 100 µM
  CC50: > 100 µM
SNB-19
  GI50: 26.7 µM
  LC50: > 100 µM
SF-295
  GI50: 1.97 µM
  LC50: > 100 µM
SW-620
  GI50: > 100 µM
  CC50: > 100 µM
HCT-116
  GI50: 6.26 µM
  LC50: > 100 µM
COLO 205
  GI50: 1.44 µM
  CC50: > 100 µM
NCI-H460
  GI50: 0.37 µM
  CC50: > 100 µM
NCI-H23
  GI50: 51.5 µM
  LC50: > 100 µM
NCI-H226 [7]
  GI50: 2.56 µM
  CC50: > 100 µM
HOP-62
  GI50: 7.7 µM
  CC50: > 100 µM
K562
  CC50: > 100 µM
SR
  GI50: > 100 µM
  LC50 (lethal concentration, 50%): > 100 µM
MDA-MB-468 [8]
  inhibition of growth at 10 µM: -71%
TK-10 [9]
  inhibition of growth at 10 µM: -15%
A498 [10]
  inhibition of growth at 10 µM: -85%
[11]
  inhibition of growth at 10 µM: -33%
NCI-H226 [12]
  inhibition of growth at 10 µM: -78%
